From ChEMBL document CHEMBL4138225, “Development of novel anti-filarial agents using carbamo(dithioperoxo)thioate derivatives” (Eur J Med Chem, 2018)
In brackets after ≈: the same amount, converted by molar mass. Activity calls are given as the source filed them. The calls are words filed in the database; no cut-off is given here.

Tests used:
Setaria cervi [1] = test: Antifilarial activity against Setaria cervi oocytes after 24 hrs by MTT assay; format: functional, organism-based
Setaria cervi [2] = test: Antifilarial activity against Setaria cervi microfilariae assessed as reduction in worm movement measured every 6 hrs up to 24 hrs by microscopy; format: functional, organism-based
Procedure, shortened: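 About 1×10^5 S. cervi mf per well in RPMI-1640 with 10% FBS at 5% CO2, given a dose series. Motility checked by microscope every 6 h up to 24 h and scored 4 (highly motile) down to 0 (dead). IC50 and MIC calculated from scores; three experiments in triplicate, mean ± SE.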

Setaria cervi [3] = test: Induction of apoptosis in Setaria cervi adult form assessed as increase in CED3 protein levels after 24 hrs by Western blot analysis; format: functional, organism-based
Procedure, shortened: (§1)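 Adult worms treated 24 h at 10, 50 and 100 μg/mL. Protein measured by Lowry; 100 μg run on 12.5% SDS-PAGE and blotted to PVDF. Blocked in 10% skim milk, anti-EGL-1, CED-3 or CED-9 overnight at 4 °C, then alkaline phosphatase secondary for 6 h. BCIP/NBT detection, GAPDH loading control, band densitometry.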

Setaria cervi [4] = test: Induction of apoptosis in Setaria cervi adult form assessed as decrease in CED9 protein levels after 24 hrs by Western blot analysis; format: functional, organism-based; procedure, shortened: as §1
Setaria cervi [5] = test: Induction of apoptosis in Setaria cervi oocytes assessed as viable cells at 50 ug/ml after 6 hrs by Annexin V-FITC/propidium iodide staining-based flow cytometric analysis (reference value: 90.03%); format: functional
Setaria cervi [6] = test: Induction of apoptosis in Setaria cervi microfilaria assessed as late apoptotic cells at 50 ug/ml after 6 hrs by Annexin V-FITC/propidium iodide staining-based flow cytometric analysis (reference value: 0.21%); format: functional
Setaria cervi [7] = test: Induction of apoptosis in Setaria cervi adult form assessed as increase in EGL1 protein levels after 24 hrs by Western blot analysis; format: functional, organism-based; procedure, shortened: as §1
Setaria cervi [8] = test: Induction of apoptosis in Setaria cervi microfilariae at 1 to 5 ug/ml by acridine orange/ethidium bromide staining-based fluorescence microscopic analysis; format: functional, organism-based
Procedure, shortened: (§2)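 Treated mf or oocytes stained with AO and EtBr mixed 1:1 (from […] stocks in 0.1 M PBS). Viewed under fluorescence microscope on glass slides; orange EtBr signal marks lost membrane integrity.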

Setaria cervi [9] = test: Antifilarial activity against Setaria cervi microfilariae after 3 hrs
Setaria cervi [10] = test: Induction of reactive oxygen species generation in Setaria cervi adult form at 1 to 10 uM by NBT assay; format: functional, organism-based
Procedure, shortened: (§3)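 Treated mf or adults pelleted at 7500 rpm, washed in PBS (50 mM, pH 7.0), then incubated in 2% NBT for 2 h at 37 °C. Washed in PBS and methanol, formazan dissolved in 2M KOH/DMSO for 10–15 min at room temperature, absorbance read at 620 nm.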

Setaria cervi [11] = test: Induction of apoptosis in Setaria cervi oocytes assessed as early apoptotic cells at 50 ug/ml after 6 hrs by Annexin V-FITC/propidium iodide staining-based flow cytometric analysis (reference value: 8.19%); format: functional
Setaria cervi [12] = test: Induction of apoptosis in Setaria cervi microfilaria assessed as necrotic cells at 50 ug/ml after 6 hrs by Annexin V-FITC/propidium iodide staining-based flow cytometric analysis (reference value: 0.02%); format: functional
Setaria cervi [13] = test: Induction of chromatin condensation in Setaria cervi microfilariae at 5 ug/ml after 3 hrs by Hoechst 33342 staining-based […] microscopic analysis; format: functional, organism-based
Procedure, shortened: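 Treated mf washed in PBS (pH 7.2), fixed in paraformaldehyde and stained 5 min with 1 mg/mL Hoechst 33342. Mounted on poly-L-lysine slides and imaged by fluorescence microscopy at […].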

Setaria cervi [14] = test: Antifilarial activity against Setaria cervi microfilariae after 24 hrs by MTT assay; format: functional
Procedure, shortened: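 Bovine S. cervi microfilariae incubated with compounds (DMSO-dissolved) in RPMI-1640 + 10% FBS, 5% CO2, 24 h. Worms washed in PBS; ~1×10^3 suspended in 0.3 ml MTT 0.25 mg/ml, 37 °C 2 h in dark. Formazan dissolved in DMSO, absorbance at 595 nm. Percent inhibition computed; LC50 fitted; ≥4 repeats, mean ± SE.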

Setaria cervi [15] = test: Induction of apoptosis in Setaria cervi microfilaria assessed as early apoptotic cells at 50 ug/ml after 6 hrs by Annexin V-FITC/propidium iodide staining-based flow cytometric analysis (reference value: 2.11%); format: functional
Setaria cervi [16] = test: Induction of apoptosis in Setaria cervi oocytes assessed as late apoptotic cells at 50 ug/ml after 6 hrs by Annexin V-FITC/propidium iodide staining-based flow cytometric analysis (reference value: 0.64%); format: functional
Setaria cervi [17] = test: Induction of apoptosis in Setaria cervi microfilaria assessed as viable cells at 50 ug/ml after 6 hrs by Annexin V-FITC/propidium iodide staining-based flow cytometric analysis (reference value: 97.66%); format: functional
Setaria cervi [18] = test: Antifilarial activity against Setaria cervi microfilaria forms after 24 hrs by MTT assay; format: functional, organism-based
Procedure, shortened: (§4)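 S. cervi mf or adults cultured in RPMI-1640 with 10% FBS, 5% CO2, 24 h with compounds dissolved in DMSO. Worms washed in PBS, ~1×10^3 put in 0.25 mg/ml MTT for 2 h at 37 °C in the dark. Formazan dissolved in DMSO, A595. Percent inhibition computed, LC50 fitted; at least four repeats, mean ± SE.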

Setaria cervi [19] = test: Induction of apoptosis in Setaria cervi oocytes at 1 to 10 ug/ml after 6 hrs by Annexin V-FITC/propidium iodide staining-based fluorescence microscopic analysis; format: functional, organism-based
Procedure, shortened: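 Oocytes taken from gravid S. cervi females, cultured in RPMI-1640 with FBS and treated at 1 and 10 μg/mL. Washed, suspended in PBS (50 mM, pH 7.2), spun at 7500 rpm for 5 min, stained with Annexin V-FITC/PI. Imaged by inverted fluorescence microscope.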

Setaria cervi [20] = test: Antifilarial activity against Setaria cervi microfilariae after 3 hrs by trypan blue exclusion assay; format: functional, organism-based
Procedure, shortened: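 After treatment, the culture was mixed and 100 μL holding parasites moved into fresh medium and put back in the CO2 incubator. Viability read by trypan blue staining, dead worms blue. Viability % = live / total microfilariae.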

Setaria cervi [21] = test: Induction of apoptosis in Setaria cervi oocytes at 1 to 5 ug/ml by acridine orange/ethidium bromide staining-based fluorescence microscopic analysis; format: functional, organism-based; procedure, shortened: as §2
[22] = Selectivity ratio of IC50 for human WI38 cells to IC50 for Setaria cervi microfilariae; format: toxicity; details: read-out: Ratio IC50
Setaria cervi [23] = test: Induction of reactive oxygen species generation in Setaria cervi microfilariae at 1 to 10 uM by NBT assay; format: functional, organism-based; procedure, shortened: as §3
WI-38 = test: Cytotoxicity against human WI38 cells after 24 hrs by MTT assay; format: cell-based; details: WI-38, 24 h
Procedure, shortened: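 WI-38 normal human lung fibroblasts, 2.0×10^4 per well, grown 24 h, then treated 24 h at 0–50 µg/mL. MTT 0.5 mg/mL added in phenol red-free RPMI with 5% FBS, 4 h at 37 °C, 5% CO2. Formazan dissolved in DMSO, A570.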

Setaria cervi [24] = test: Antifilarial activity against Setaria cervi adult after 3 hrs by trypan blue exclusion assay; format: functional, organism-based
Setaria cervi [25] = test: Induction of apoptosis in Setaria cervi oocytes assessed as necrotic cells at 50 ug/ml after 6 hrs by Annexin V-FITC/propidium iodide staining-based flow cytometric analysis (reference value: 1.14%); format: functional
Setaria cervi [26] = test: Antifilarial activity against Setaria cervi adult after 24 hrs by MTT assay; format: functional, organism-based; procedure, shortened: as §4

For `Cc1ccc(SSC(=S)N2CCCCC2)cc1`, the Activity (Setaria cervi [1]) was “Active”, the IC50 (Setaria cervi [2]) was 0.708 µg/mL (≈ 2.5 µM) and the MIC (Setaria cervi [2]) was 0.358 µg/mL (≈ 1.26 µM). The Activity (Setaria cervi [3]) was “Dose-dependent effect”, the Activity (Setaria cervi [4]) was “Dose-dependent effect” and the Activity (Setaria cervi [5]) was 70.84%. For the same molecule, the Activity (Setaria cervi [6]) was 15.82%, the Activity (Setaria cervi [7]) was “Dose-dependent effect” and the Activity (Setaria cervi [8]) was “Dose-dependent effect”. The IC50 (Setaria cervi [9]) was 0.708 µg/mL (≈ 2.5 µM), the Activity (Setaria cervi [10]) was “Active” and the Activity (Setaria cervi [11]) was 13.3%. The Activity (Setaria cervi [12]) was 0.01%, the Activity (Setaria cervi [13]) was “Active” and the Activity (Setaria cervi [14]) was “Dose-dependent effect”. The LC50 (Setaria cervi [14]) was 3.89 µg/mL (≈ 13.7 µM), the Activity (Setaria cervi [15]) was 15.6% and the Activity (Setaria cervi [16]) was 11.3%. The Activity (Setaria cervi [17]) was 68.55%, the Activity (Setaria cervi [18]) was “Active” and the Activity (Setaria cervi [19]) was “Dose-dependent effect”. For the same molecule, the Activity (Setaria cervi [20]) was “Dose-dependent effect”, the Activity (Setaria cervi [21]) was “Dose-dependent effect” and the selectivity ratio [22] was 25. For the same molecule, the Activity (Setaria cervi [23]) was “Active”, the IC50 (WI-38) was 19.8 µg/mL (≈ 70 µM) and the Activity (Setaria cervi [24]) was “Dose-dependent effect”. For the same molecule, the Activity (Setaria cervi [25]) was 4.47% and the Activity (Setaria cervi [26]) was “Dose-dependent effect”.
